ChEMBL document CHEMBL1156483, “A directed approach for engineering conditional protein stability using biologically silent small molecules” (J Biol Chem, 2007)
Activity calls are given as the source filed them. No cut-off for these calls is given here.

Assays:
NIH3T3 [1] = assay: (§1) Stability of FKBP12 V2A mutant-YFP fusion protein expressed in NIH3T3 cells after 24 hrs by flow cytometry; type: cell-based
In short: (§2)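 Retrovirally transduced NIH3T3 cells stably expressing V2A-YFP, plated at 1 × 10^5 cells/well and dosed with 3-fold dilutions (10 µM to 1 nM, or 10 µM to 300 nM) for 24 h. Cells trypsinized, resuspended in PBS, YFP read by flow cytometry (10,000 events). Average MFI ±SEM relative to F36V protein; EC50 from dose curve.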

[2] = Displacement of fluorescein-SLF from FKBP12 F36V mutant by fluorescence polarization assay
NIH3T3 [3] = assay: Stability of FKBP12 V2A mutant-N terminus of YFP fusion protein expressed in NIH3T3 cells assessed as mean fluorescence intensity at 1 uM after 24 hrs by flow cytometry relative to FKBP12 F36V mutant; type: cell-based
In short: (§3)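 FKBP mutants (all carrying F36V) fused to the N- or C-terminus of YFP and stably transduced into NIH3T3 cells by MMLV retrovirus (clonally mixed populations). Cells split, mock-treated or given 1 µM for 24 h. YFP read by flow cytometry, 10,000 events. MFI normalized to parent F36V-YFP cells given 1 µM; mean of three experiments ±SEM.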

[4] = as §1; type: cell-based; in short: as §2
[5] = Displacement of fluorescein-SLF from FKBP12 F36V mutant-GST fusion protein by fluorescence polarization assay
[6] = Displacement of fluorescein-SLF from FKBP12 V2A mutant-GST fusion protein by fluorescence polarization assay
[7] = Displacement of fluorescein-SLF from FKBP12 L50A mutant-GST fusion protein by fluorescence polarization assay
[8] = Displacement of fluorescein-SLF from FKBP12 L106A mutant-GST fusion protein by fluorescence polarization assay
NIH3T3 [9] = assay: Stability of FKBP12 F36V mutant-N terminus of YFP fusion protein expressed in NIH3T3 cells assessed as mean fluorescence intensity at 1 uM after 24 hrs by flow cytometry; type: cell-based; in short: as §3
NIH3T3 [10] = assay: Stability of FKBP12 V2A mutant-N terminus of YFP fusion protein expressed in NIH3T3 cells assessed as mean fluorescence intensity at 1 uM after 24 hrs by flow cytometry; type: cell-based; in short: as §3
NIH3T3 [11] = assay: Stability of FKBP12 L50A mutant-N terminus of YFP fusion protein expressed in NIH3T3 cells assessed as mean fluorescence intensity at 1 uM after 24 hrs by flow cytometry; type: cell-based; in short: as §3
NIH3T3 [12] = assay: Stability of FKBP12 L106A mutant-N terminus of YFP fusion protein expressed in NIH3T3 cells assessed as mean fluorescence intensity at 1 uM after 24 hrs by flow cytometry; type: cell-based; in short: as §3
NIH3T3 [13] = assay: Stability of FKBP12 F36V mutant-C terminus of YFP fusion protein expressed in NIH3T3 cells assessed as mean fluorescence intensity at 1 uM after 24 hrs by flow cytometry; type: cell-based; in short: as §3
NIH3T3 [14] = assay: Stability of FKBP12 V2A mutant-C terminus of YFP fusion protein expressed in NIH3T3 cells assessed as mean fluorescence intensity at 1 uM after 24 hrs by flow cytometry; type: cell-based; in short: as §3
NIH3T3 [15] = assay: Stability of FKBP12 L50A mutant-C terminus of YFP fusion protein expressed in NIH3T3 cells assessed as mean fluorescence intensity at 1 uM after 24 hrs by flow cytometry; type: cell-based; in short: as §3
NIH3T3 [16] = assay: Stability of FKBP12 L106A mutant-C terminus of YFP fusion protein expressed in NIH3T3 cells assessed as mean fluorescence intensity at 1 uM after 24 hrs by flow cytometry; type: cell-based; in short: as §3
NIH3T3 [17] = assay: Stability of FKBP12 V4A mutant-N terminus of YFP fusion protein expressed in NIH3T3 cells assessed as mean fluorescence intensity at 1 uM after 24 hrs by flow cytometry relative to FKBP12 F36V mutant; type: cell-based; in short: as §3
NIH3T3 [18] = assay: Stability of FKBP12 17V mutant-N terminus of YFP fusion protein expressed in NIH3T3 cells assessed as mean fluorescence intensity at 1 uM after 24 hrs by flow cytometry relative to FKBP12 F36V mutant; type: cell-based; in short: as §3
NIH3T3 [19] = assay: Stability of FKBP12 V2A/V4A mutant-N terminus of YFP fusion protein expressed in NIH3T3 cells assessed as mean fluorescence intensity at 1 uM after 24 hrs by flow cytometry relative to FKBP12 F36V mutant; type: cell-based; in short: as §3
NIH3T3 [20] = assay: Stability of FKBP12 V2A/17V mutant-N terminus of YFP fusion protein expressed in NIH3T3 cells assessed as mean fluorescence intensity at 1 uM after 24 hrs by flow cytometry relative to FKBP12 F36V mutant; type: cell-based; in short: as §3
NIH3T3 [21] = assay: Stability of FKBP12 V4A/17V mutant-N terminus of YFP fusion protein expressed in NIH3T3 cells assessed as mean fluorescence intensity at 1 uM after 24 hrs by flow cytometry relative to FKBP12 F36V mutant; type: cell-based; in short: as §3
NIH3T3 [22] = assay: Stability of FKBP12 V2A/V4A/17V mutant-N terminus of YFP fusion protein expressed in NIH3T3 cells assessed as mean fluorescence intensity at 1 uM after 24 hrs by flow cytometry relative to FKBP12 F36V mutant; type: cell-based; in short: as §3
NIH3T3 [23] = assay: Stability of FKBP12 V2A mutant-firefly luciferase fusion protein expressed in NIH3T3 cells assessed as rescue of luminescence at 1 or 10 uM after 24 hrs by dual luciferase reporter assay; type: cell-based
NIH3T3 [24] = assay: Effect on Epb4.1l2 mRNA level in mouse NIH3T3 cells at 1 uM after 24 hrs by microarray analysis relative to control; type: functional
In short: (§4)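 NIH3T3 cells, in triplicate, mock-treated or treated with 10 nM, 100 nM or 1 µM for 24 h. Total RNA hybridized to MEEBO oligonucleotide arrays. Differentially expressed genes identified by unpaired two-class SAM against mock-treated samples, FDR ≤27.5%. Fold change reported.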

NIH3T3 [25] = assay: Effect on Csnkle mRNA level in mouse NIH3T3 cells at 1 uM after 24 hrs by microarray analysis relative to control; type: functional; in short: as §4
NIH3T3 [26] = assay: Effect on Tcfe3 mRNA level in mouse NIH3T3 cells at 1 uM after 24 hrs by microarray analysis relative to control; type: functional; in short: as §4
NIH3T3 [27] = assay: Effect on MtCrVgp3 mRNA level in mouse NIH3T3 cells at 10 nM after 24 hrs by microarray analysis relative to control; type: functional; settings: in the assay text read “at 1 uM” for “at 10 nM”; in short: as §4
NIH3T3 [28] = assay: Effect on 4930422M22Rik mRNA level in mouse NIH3T3 cells at 10 nM after 24 hrs by microarray analysis relative to control; type: functional; in short: as §4
NIH3T3 [29] = assay: Effect on A430110N23 mRNA level in mouse NIH3T3 cells at 10 nM after 24 hrs by microarray analysis relative to control; type: functional; in short: as §4
NIH3T3 [30] = assay: Effect on Ptpn1 mRNA level in mouse NIH3T3 cells at 10 nM after 24 hrs by microarray analysis relative to control; type: functional; in short: as §4
NIH3T3 [31] = assay: Effect on Npas4 mRNA level in mouse NIH3T3 cells at 10 nM after 24 hrs by microarray analysis relative to control; type: functional; in short: as §4
NIH3T3 [32] = assay: Effect on Shkbp1 mRNA level in mouse NIH3T3 cells at 10 nM after 24 hrs by microarray analysis relative to control; type: functional; in short: as §4
NIH3T3 [33] = assay: Prevention of proteasome mediated degradation of FKBP12-YFP fusion protein expressed in mouse NIH3T3 cells at 10 uM

## CC[C@H](C(=O)N1CCCC[C@H]1C(=O)O[C@H](CCc1ccc(OC)c(OC)c1)c1cccc(OCC(=O)O)c1)c1cc(OC)c(OC)c(OC)c1
NIH3T3 [1]
  Activity: Active
[2]
  Kd: 0.4 nM

## CC[C@H](C(=O)N1CCCC[C@H]1C(=O)O[C@H](CCc1ccc(OC)c(OC)c1)c1cccc(OCC(=O)OCCn2ccnn2)c1)c1cc(OC)c(OC)c(OC)c1
NIH3T3 [1]
  Activity: Active
[2]
  Kd: 0.7 nM

## CC[C@H](C(=O)N1CCCC[C@H]1C(=O)O[C@H](CCc1ccc(OC)c(OC)c1)c1cccc(OCC(=O)NCC(C)(C)N)c1)c1cc(OC)c(OC)c(OC)c1
NIH3T3 [1]
  Activity: Active
[2]
  Kd: 0.9 nM

## CC[C@H](C(=O)N1CCCC[C@H]1C(=O)O[C@H](CCc1ccc(OC)c(OC)c1)c1cccc(OCCN2CCOCC2)c1)c1cc(OC)c(OC)c(OC)c1
NIH3T3 [3]
  Activity: Active
[4]
  EC50: 60 nM
[2]
  Kd: 0.4 nM
[5]
  Kd: 2 nM
[6]
  Kd: 4 nM
[7]
  Kd: 3 nM
[8]
  Kd: 2 nM
NIH3T3 [9]
  Stability: Stable
NIH3T3 [10]
  Stability: Stable
NIH3T3 [11]
  Stability: Stable
NIH3T3 [12]
  Stability: Stable
NIH3T3 [13]
  Activity: inactive
NIH3T3 [14]
  Activity: inactive
NIH3T3 [15]
  Activity: inactive
NIH3T3 [16]
  Activity: inactive
NIH3T3 [17]
  Activity: Active
NIH3T3 [18]
  Activity: Active
NIH3T3 [19]
  Activity: Active
NIH3T3 [20]
  Activity: Active
NIH3T3 [21]
  Activity: Active
NIH3T3 [22]
  Activity: Active
NIH3T3 [23]
  Activity: Dose-dependent effect
NIH3T3 [24]
  fold change (FC): 2.2
NIH3T3 [25]
  fold change (FC): 2.7
NIH3T3 [26]
  fold change (FC): 1.9
NIH3T3 [27]
  fold change (FC): -11.3
NIH3T3 [28]
  fold change (FC): -2.2
NIH3T3 [29]
  fold change (FC): -2.1
NIH3T3 [30]
  fold change (FC): -1.7
NIH3T3 [31]
  fold change (FC): -1.7
NIH3T3 [32]
  fold change (FC): -2.3

## CC(=O)N[C@@H](CSC(=O)[C@]1([C@@H](O)C(C)C)NC(=O)[C@H](C)[C@@H]1O)C(=O)O
NIH3T3 [33]
  Activity: Active
